Laboratory results taken from ChEMBL document CHEMBL1135992, “Quantitative structure-activity relationship analysis of functionalized amino acid anticonvulsant agents using k nearest neighbor and simulated annealing PLS methods” (2002).

Tests used:
Assay type in all cases: functional
Mus musculus [1] = assay: In vivo anticonvulsant activity in male albino mice using the maximal electroshock (MES) test after intraperitoneal administration; value ranges from 21.4-40.8; settings: ip
Mus musculus [2] = assay: Anticonvulsant activity in mice following i.p. treatment and Maximal Electroshock Seizure (MES) test.
Summary of the method: (§1)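 Mice (18–25 g) received the compound ip as a suspension in 0.5% (w/v) methylcellulose in water. A 60-cycle alternating current of 50 mA was applied for 0.2 s. Protection was defined as abolition of the hindlimb tonic extensor component. […] ED50 and 95% confidence interval were calculated by Finney's methods.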

Mus musculus [3] = assay: In vivo anticonvulsant activity in male albino mice using the maximal electroshock (MES) test after intraperitoneal administration (exp 2); settings: ip; summary of the method: as §1
Mus musculus [4] = assay: In vivo anticonvulsant activity in male albino mice using the maximal electroshock (MES) test after intraperitoneal administration (exp 1); settings: ip; summary of the method: as §1
Mus musculus [5] = assay: In vivo anticonvulsant activity in male albino mice using the maximal electroshock seizure(MES) test upon intraperitoneal administration, expressed as logarithm of effective dose
Summary of the method: (§2)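 Mice (18–25 g) received the test agent intraperitoneally as a suspension in 0.5% (w/v) methylcellulose in water. A 60-cycle alternating current at 50 mA was applied for 0.2 s, and protection meant abolition of the hindlimb tonic extensor component. The ED50 was determined at the time of peak effect in groups of at least eight mice. At least two doses fell between 100% and 0% protection, and the 95% confidence interval was calculated by Finney's method.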

Mus musculus [6] = assay: In vivo anticonvulsant activity in male albino mice using the maximal electroshock seizure(MES) test upon intraperitoneal administration; value ranges from 46 to 61; settings: ip
Mus musculus [7] = assay: In vivo anticonvulsant activity in male albino mice using the maximal electroshock seizure(MES) test upon intraperitoneal administration; settings: ip; summary of the method: as §1
Mus musculus [8] = assay: In vivo anticonvulsant activity in male albino mice using the maximal electroshock seizure(MES) test upon intraperitoneal administration; value ranges from 75.4 to 101; settings: ip
Mus musculus [9] = assay: In vivo anticonvulsant activity in male albino mice using the maximal electroshock seizure(MES) test upon intraperitoneal administration (exp 2); settings: ip; summary of the method: as §1
Mus musculus [10] = assay: In vivo anticonvulsant activity in male albino mice using the maximal electroshock seizure(MES) test upon intraperitoneal administration, expressed as logarithm of effective dose; value ranges from 2.58 to 3.06; summary of the method: as §2
Mus musculus [11] = assay: In vivo anticonvulsant activity in male albino mice using the maximal electroshock seizure(MES) test upon intraperitoneal administration (exp 1); settings: ip; summary of the method: as §1
Mus musculus [12] = assay: In vivo anticonvulsant activity in male albino mice using the maximal electroshock seizure(MES) test upon intraperitoneal administration; value ranges from 14.6 to 41; settings: ip; summary of the method: as §1
Mus musculus [13] = assay: In vivo anticonvulsant activity in male albino mice using the maximal electroshock seizure(MES) test upon intraperitoneal administration, expressed as logarithm of effective dose; value ranges from 2.01 to 2.63
Mus musculus [14] = assay: In vivo anticonvulsant activity in male albino mice using the maximal electroshock seizure(MES) test upon intraperitoneal administration (exp-1); settings: ip; summary of the method: as §2
Mus musculus [15] = assay: In vivo anticonvulsant activity in male albino mice using the maximal electroshock seizure(MES) test upon intraperitoneal administration (exp-2); settings: ip; summary of the method: as §2
Mus musculus [16] = assay: In vivo anticonvulsant activity in male albino mice using the maximal electroshock seizure(MES) test upon intraperitoneal administration, expressed as logarithm of effective dose; value ranges from 2.10 to 2.63
Mus musculus [17] = assay: In vivo anticonvulsant activity in male albino mice using the maximal electroshock (MES) test after intraperitoneal administration; settings: ip; summary of the method: as §2
Mus musculus [18] = assay: In vivo anticonvulsant activity in male albino mice using the maximal electroshock (MES) test after intraperitoneal administration; value ranges from 85.7-151; settings: ip
Mus musculus [19] = assay: In vivo anticonvulsant activity in male albino mice using the maximal electroshock seizure(MES) test upon intraperitoneal administration; value ranges from 34.9 to 45; settings: ip; summary of the method: as §2

| Structure (SMILES) | Log ED50 (Mus musculus [2]) [uM kg-1] | Log ED50 (Mus musculus [5]) [uM kg-1] | other results |
| --- | --- | --- | --- |
| CNC(C)C(=O)NCc1ccccc1 (stereo not given) | 2.21 |  | ED50 (Mus musculus [1]): 31.2 mg/kg |
| CCC(NC)C(=O)NCc1ccccc1 (stereo not given) | 2.69 |  | ED50 (Mus musculus [3]): < 100 mg/kg; ED50 (Mus musculus [4]): > 30 mg/kg |
| C/C(S)=N\C(C(=O)NCc1ccccc1)c1ccco1 (stereo not given) |  | 1.8 |  |
| CC(=O)NC(C(=O)NCc1ccccc1)c1nccs1 (stereo not given) |  | 1.62 |  |
| CC(=O)NC(C(=O)NCc1ccccc1)c1ccsc1 (stereo not given) |  | 2.48 |  |
| CC(=O)NC(C(=O)NCc1ccccc1)c1ccc(C)o1 (stereo not given) |  | 1.83 |  |
| CC(=O)NC(C(=O)NCc1ccccc1)c1ncco1 (stereo not given) |  | 1.58 |  |
| O=C(NCc1ccccc1)C1CCCCN1 (stereo not given) |  | 2.38 | ED50 (Mus musculus [6]): 53 mg/kg |
| CC(=O)NC(C(=O)NCc1cc(F)ccc1F)c1ccco1 (stereo not given) |  | 1.89 |  |
| COC(NC(C)=O)C(=O)NCc1ccccc1 (stereo not given) | 2.62 |  |  |
| CC(=O)NCC(C)C(=O)NCc1ccccc1 (stereo not given) |  | 3.06 | ED50 (Mus musculus [7]): 270 mg/kg |
| CC(=O)NC(C(=N)S)C(=O)NCc1ccccc1 (stereo not given) |  | 2.51 | ED50 (Mus musculus [8]): 86.2 mg/kg |
| CCNC(NC(C)=O)C(=O)NCc1ccccc1 (stereo not given) | 2.23 |  |  |
| CCC(=O)NC(COC)C(=O)NCc1ccccc1 (stereo not given) |  |  | ED50 (Mus musculus [9]): < 300 mg/kg; Log ED50 (Mus musculus [10]): 3.06 uM kg-1; ED50 (Mus musculus [11]): > 100 mg/kg |
| CC(=O)NC(C(=O)NCc1ccccc1)c1ccco1 (stereo not given) |  | 1.58 |  |
| CN1CSCC1C(=O)NCc1ccccc1 (stereo not given) |  | 2.09 | ED50 (Mus musculus [12]): 29.1 mg/kg |
| COCC(NC(C)=O)C(=O)N(C)Cc1ccccc1 (stereo not given) |  |  | ED50 (Mus musculus [9]): < 300 mg/kg; Log ED50 (Mus musculus [10]): 3.06 uM kg-1; ED50 (Mus musculus [11]): > 100 mg/kg |
| CC(=O)NC(O)C(=O)NCc1ccccc1 (stereo not given) | 2.56 |  |  |
| CNC(NC(C)=O)C(=O)NCc1ccccc1 (stereo not given) | 2.28 |  |  |
| C=CC(=O)NC(COC)C(=O)NCc1ccccc1 (stereo not given) |  |  | ED50 (Mus musculus [9]): < 300 mg/kg; Log ED50 (Mus musculus [10]): 3.06 uM kg-1; ED50 (Mus musculus [11]): > 100 mg/kg |
| COCC(NC=O)C(=O)NCc1ccccc1 (stereo not given) |  |  | Log ED50 (Mus musculus [13]): 2.63 uM kg-1; ED50 (Mus musculus [9]): < 100 mg/kg; ED50 (Mus musculus [11]): > 30 mg/kg |
| CC(=O)N(C)C(C)C(=O)NCc1ccccc1 (stereo not given) |  |  | ED50 (Mus musculus [14]): > 30 mg/kg; ED50 (Mus musculus [15]): < 100 mg/kg; Log ED50 (Mus musculus [16]): 2.63 uM kg-1 |
| CON(C)C(NC(C)=O)C(=O)NCc1ccccc1 (stereo not given) | 1.4 |  |  |
| CC(=O)NC(C(=O)NCc1ccccc1)c1ccccn1 (stereo not given) |  | 1.58 |  |
| CC(=O)NC(C)C(=O)NCCCc1ccccc1 (stereo not given) | 2.55 |  | ED50 (Mus musculus [17]): 87.6 mg/kg |
| CC(=O)NC(C(=N)NO)C(=O)NCc1ccccc1 (stereo not given) | 2.63 |  | ED50 (Mus musculus [18]): 112 mg/kg |
| CC(=O)NC(C(=O)NCc1ccccc1)c1ncccn1 (stereo not given) |  | 1.46 |  |
| CCCC(NC(C)=O)C(=O)NCc1ccccc1 (stereo not given) |  | 2.19 | ED50 (Mus musculus [19]): 38.4 mg/kg |
| CC(=O)NC(C(=O)NCc1ccccc1)c1cnccn1 (stereo not given) |  | 1.72 |  |
| CC(=O)NC(C(=O)NCc1ccccc1)c1cccs1 (stereo not given) |  | 2.19 |  |
